One experiment has as its system PA 2108 (MDR). Briefly: Broth microdilution antibacterial activity. In kind it is cell-based, Pseudomonas aeruginosa. The note with it: for MIC: Pseudomonas aeruginosa; for Antibacterial activity against PA (in words): highest concentration tested.
The test system of another experiment is AB (17978 and 1605). In words: Broth microdilution antibacterial activity, AB strains summarised in the text. In kind it is cell-based, Acinetobacter baumannii. To be noted: for MIC: Acinetobacter baumannii, read-out: MICs against AB, one or both strains tested; for Antibacterial activity against AB strains (in words): highest concentration tested. On the technique in general: Dilution methods test growth across graded concentrations, often in twofold steps.

For another experiment, the system named is AB 17978. Briefly: Broth microdilution antibacterial activity. It counts as cell-based. The note with it: Acinetobacter baumannii, read-out: MIC AB 17978.
The test system of the next experiment is AB 1605 (MDR). Briefly: Broth microdilution antibacterial activity. In kind it is cell-based. The note with it: Acinetobacter baumannii, read-out: MIC AB 1605 (MDR).
For another experiment, the target named is AB ATP synthase (UniProt A3M139+B2I0Z6). It counts as biochemical, Acinetobacter baumannii. The note with it: for Inhibition of AB ATP synthase (in words): even at high / highest concentrations tested.
The target of another experiment is PA ATP synthase (Pseudomonas aeruginosa, UniProt Q9HT14+Q9HT15). In words: biochemical. The note with it: for Inhibition of PA ATP synthase (in words): even at high / highest concentrations tested.
The next experiment has as its system PA ETC. In words: Inhibition of NADH-driven H+ pumping of the ETC in PA inverted vesicles. In kind it is biochemical, Pseudomonas aeruginosa. The method, boiled down: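 Inverted inner-membrane vesicles came from P. aeruginosa ATCC 9027 (LB, 37°C, 150 rpm, late exponential). Cells were homogenizer-lysed in Tris-HCl pH 7.5/MgCl2/glycerol buffer, cleared at 9,000 x g, and vesicles pelleted at 169,000 x g. Assay used vesicles at 0.5 mg/mL in HEPES/300 mM KCl pH 7.5 with ACMA and test compound in DMSO. NADH to 0.8 mM started pumping; nigericin stopped it. Fluorescence Ex 415/Em 485 nm; percent quenching normalized to no-inhibitor control.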

Another experiment deals with MT ATP synthase. The note with it: cited from earlier work.

Converted amounts (≈) assume the structure as drawn. Where two headings read alike, the source gives them in different places. Some results are limits rather than exact numbers.

On to `CCN1CCC(CCNCc2cc3cc(-c4ccccc4)ccc3nc2SCc2ccccc2)CC1` [WSA261, N‐((2‐(benzylthio)‐6‐phenylquinolin‐3‐yl)methyl)‐2‐(1‐ethylpiperidin‐4‐yl)ethan‐1‐amine], for which the MIC with PA 2108 (MDR) (read-out: MIC PA 2108 (MDR)) was 64 µg/mL (≈ 129 µM); with AB (17978 and 1605), 8 to 16 µg/mL (≈ 16.1 to 32.3 µM); in the experiment on AB 17978 it was 8 µg/mL (≈ 16.1 µM); in the experiment on AB 1605 (MDR), 16 µg/mL (≈ 32.3 µM).
For the molecule `O=C(N[C@H](CO)[C@H](O)c1ccc([N+](=O)[O-])cc1)C(Cl)Cl` [Chloramphenicol, reference compound], the MIC with PA 2108 (MDR) (read-out: MIC PA 2108 (MDR)) and in the experiment with AB 17978 was 64 µg/mL (≈ 198 µM) in each case.
For the molecule `Brc1ccc2nc(SCc3ccccc3)c(CNCc3ccc(CN4CCCC4)cc3)cc2c1` [WSA256, 1‐(2‐(benzylthio)‐6‐bromoquinolin‐3‐yl)‐N‐(4‐(pyrrolidin‐1‐ylmethyl)benzyl)methanamine], the MIC with PA 2108 (MDR) (read-out: MIC PA 2108 (MDR)), with AB 17978 and in the experiment on AB 1605 (MDR) was greater than 128 µg/mL throughout. Also, in the experiment with PA 2108 (MDR), the “Antibacterial activity against PA (in words)” value is “inactive”. Besides, the “Antibacterial activity against AB strains (in words)” value with AB (17978 and 1605) is “inactive”.
For `CN1CCN(CCNCc2cc3ccccc3nc2SCc2ccccc2)CC1` [WSA250, N‐((2‐(benzylthio)quinolin‐3‐yl)methyl)‐2‐(4‐methylpiperazin‐1‐yl)ethan‐1‐amine], the MIC with PA 2108 (MDR) (read-out: MIC PA 2108 (MDR)) was determined as 64 µg/mL (≈ 157 µM); in the experiment with AB 17978, 64 µg/mL (≈ 157 µM); in the experiment on AB 1605 (MDR) it was 128 µg/mL (≈ 315 µM).
Turning to `c1ccc(CSc2nc3ccc(-c4ccccc4)cc3cc2CNCc2ccc(CN3CCCC3)cc2)cc1` [WSA269, 1‐(2‐(benzylthio)‐6‐phenylquinolin‐3‐yl)‐N‐(4‐(pyrrolidin‐1‐ylmethyl)benzyl)methanamine], the MIC in the experiment on PA 2108 (MDR) (read-out: MIC PA 2108 (MDR)), with AB 17978 and in the experiment on AB 1605 (MDR) was greater than 128 µg/mL in each case. Also, the “Antibacterial activity against PA (in words)” value in the experiment on PA 2108 (MDR) was “inactive”. For the same molecule, in the experiment with AB (17978 and 1605), the “Antibacterial activity against AB strains (in words)” value is “inactive”.
In the case of `c1ccc(CSc2nc3ccccc3cc2CNCc2ccc(N3CCCCC3)cc2)cc1` [WSA248, 1‐(2‐(benzylthio)quinolin‐3‐yl)‐N‐(4‐(piperidin‐1‐yl)benzyl)methanamine], on AB ATP synthase, the “Inhibition of AB ATP synthase (in words)” value is on record as “no significant inhibition”. The MIC with PA 2108 (MDR) (read-out: MIC PA 2108 (MDR)), in the experiment on AB 17978 and in the experiment with AB 1605 (MDR) was greater than 128 µg/mL in each case. Also, the “Antibacterial activity against PA (in words)” value in the experiment on PA 2108 (MDR) was “inactive”. In addition, in the experiment on AB (17978 and 1605), the “Antibacterial activity against AB strains (in words)” value is “inactive”. At PA ATP synthase, the “Inhibition of PA ATP synthase (in words)” value is “no significant inhibition”.
For the molecule `Brc1ccc2nc(SCc3ccccc3)c(CNCCC3CCN(C4CCCC4)CC3)cc2c1` [WSA255, N‐((2‐(benzylthio)‐6‐bromoquinolin‐3‐yl)methyl)‐2‐(1‐cyclopentylpiperidin‐4‐yl)ethan‐1‐amine], the MIC was 32 µg/mL (≈ 59.4 µM) in the experiment with PA 2108 (MDR) (read-out: MIC PA 2108 (MDR)); 8 to 16 µg/mL (≈ 14.9 to 29.7 µM) with AB (17978 and 1605); 16 µg/mL (≈ 29.7 µM) in the experiment with AB 17978. In the experiment with PA ETC (PA ETC IC50 versus PA ATP synthase IC50), the “Fold less potent against the ETC compared to ATP synthase” value is recorded as “more than 7 fold”. Besides, in the experiment on PA ETC (PA vesicles, dose response fit), the “PA ETC IC50” value amounted to 1.7 µg/mL. Also, the IC50 (commonly the concentration at which inhibition is half-maximal) against PA ATP synthase was 427 nM.
As for `c1ccc(CSc2nc3ccc(-c4ccccc4)cc3cc2CNCCC2CCN(C3CCCC3)CC2)cc1` [WSA262, N‐((2‐(benzylthio)‐6‐phenylquinolin‐3‐yl)methyl)‐2‐(1‐cyclopentylpiperidin‐4‐yl)ethan‐1‐amine], the results for the MIC with PA 2108 (MDR) (read-out: MIC PA 2108 (MDR)) and in the experiment on AB 17978 were 64 µg/mL (≈ 119 µM) and 32 µg/mL (≈ 59.7 µM), respectively.
On to `c1ccc(CSc2nc3ccccc3cc2CNCc2ccc(CN3CCCC3)cc2)cc1` [WSA249, 1‐(2‐(benzylthio)quinolin‐3‐yl)‐N‐(4‐(pyrrolidin‐1‐ylmethyl)benzyl)methanamine], for which the MIC worked out at 16 µg/mL (≈ 35.3 µM) in the experiment on PA 2108 (MDR) (read-out: MIC PA 2108 (MDR)), 16 µg/mL (≈ 35.3 µM) in the experiment on PA 2108 (MDR) (read-out: MIC against MDR PA), 32 µg/mL (≈ 70.5 µM) with AB 17978 and 64 µg/mL (≈ 141 µM) in the experiment on AB 1605 (MDR).
`CN1CCN(CCNCc2cc3cc(Br)ccc3nc2SCc2ccccc2)CC1` [WSA257, N‐((2‐(benzylthio)‐6‐bromoquinolin‐3‐yl)methyl)‐2‐(4‐methylpiperazin‐1‐yl)ethan‐1‐amine]: the MIC in the experiment with PA 2108 (MDR) (read-out: MIC PA 2108 (MDR)) was 16 µg/mL (≈ 33 µM); in the experiment on PA 2108 (MDR) (read-out: MIC against MDR PA) it was 16 µg/mL (≈ 33 µM); with AB (17978 and 1605), 8 to 16 µg/mL (≈ 16.5 to 33 µM); in the experiment on AB 17978, 8 µg/mL (≈ 16.5 µM); in the experiment with AB 1605 (MDR), 16 µg/mL (≈ 33 µM). Further, the IC50 against PA ATP synthase was 268 nM.
For the molecule `COc1cc2cc(CNCCN3CCN(C)CC3)c(SCc3ccccc3)nc2c(OC)c1OC` [WSA253, N‐((2‐(benzylthio)‐6,7,8‐trimethoxyquinolin‐3‐yl)methyl)‐2‐(4‐methylpiperazin‐1‐yl)ethan‐1‐amine], the “Fold improvement of IC50 for AB by trimethoxy modification” value on AB ATP synthase is reported as 3 fold. Moreover, the MIC in the experiment with PA 2108 (MDR) (read-out: MIC PA 2108 (MDR)) was 128 µg/mL (≈ 258 µM); with AB 17978 it was 128 µg/mL (≈ 258 µM); with AB 1605 (MDR) it was greater than 128 µg/mL. Also, the “Fold worsening of IC50 for PA by trimethoxy modification” value on PA ATP synthase was roughly 3 fold.
`COc1cc2cc(CNCCC3CCN(C4CCCC4)CC3)c(SCc3ccccc3)nc2c(OC)c1OC` [WSA252, N‐((2‐(benzylthio)‐6,7,8‐trimethoxyquinolin‐3‐yl)methyl)‐2‐(1‐cyclopentylpiperidin‐4‐yl)ethan‐1‐amine]: the MIC with PA 2108 (MDR) (read-out: MIC PA 2108 (MDR)) and with AB 17978 was 64 µg/mL (≈ 116 µM) in each case.
Take `CN1CCN(CCNCc2cc3cc(-c4ccccc4)ccc3nc2SCc2ccccc2)CC1` [WSA270, N‐((2‐(benzylthio)‐6‐phenylquinolin‐3‐yl)methyl)‐2‐(4‐methylpiperazin‐1‐yl)ethan‐1‐amine]: the MIC was 32 µg/mL (≈ 66.3 µM) in the experiment on PA 2108 (MDR) (read-out: MIC PA 2108 (MDR)); 8 to 16 µg/mL (≈ 16.6 to 33.1 µM) in the experiment with AB (17978 and 1605); 16 µg/mL (≈ 33.1 µM) in the experiment on AB 17978.
With `CCN1CCC(CCNCc2cc3cc(OC)c(OC)c(OC)c3nc2SCc2ccccc2)CC1` [WSA251, N‐((2‐(benzylthio)‐6,7,8‐trimethoxyquinolin‐3‐yl)methyl)‐2‐(1‐ethylpiperidin‐4‐yl)ethan‐1‐amine], the “Fold less potent than WSA236 against PA (antibacterial)” value with PA 2108 (MDR) (MIC comparison) is listed as 4 fold. Further, the MIC was 128 µg/mL (≈ 251 µM) in the experiment with PA 2108 (MDR) (read-out: MIC PA 2108 (MDR)), 128 µg/mL (≈ 251 µM) with AB 17978 and greater than 128 µg/mL with AB 1605 (MDR). In the experiment with AB (17978 and 1605) (MIC comparison), the “Fold less potent than WSA236 against AB (antibacterial)” value was found to be 2 fold.
With `COc1nc2ccc(Br)cc2cc1[C@@H](c1ccccc1)[C@@](O)(CCN(C)C)c1cccc2ccccc12` [BDQ, bedaquiline, reference compound], the “Potency against MT ATP synthase (in words)” value in the experiment on MT ATP synthase is “nanomolar potency”. Besides, on AB ATP synthase, the “Inhibition of AB ATP synthase (in words)” value is recorded as “does not fully inhibit”. Also, at PA ATP synthase, the “Inhibition of PA ATP synthase (in words)” value is “does not fully inhibit”.
For the molecule `CCN1CCC(CCNCc2cc3cc(Br)ccc3nc2SCc2ccccc2)CC1` [WSA254, N‐((2‐(benzylthio)‐6‐bromoquinolin‐3‐yl)methyl)‐2‐(1‐ethylpiperidin‐4‐yl)ethan‐1‐amine], the MIC with PA 2108 (MDR) (read-out: MIC PA 2108 (MDR)) is 32 µg/mL (≈ 64.2 µM); with AB (17978 and 1605), 8 to 16 µg/mL (≈ 16 to 32.1 µM); in the experiment on AB 17978 it was 16 µg/mL (≈ 32.1 µM).
